Columns and labels:
[1] = biological target: Coagulation factor X (Homo sapiens) (UniProt P00742); assay: Apparent association constant against coagulation factor X
Procedure, shortened: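 Purchased human fXa, 3.2 nM final, in buffer of 0.06 M tris, 0.3 M NaCl, pH 7.4, with 1 mg/mL HSA in the enzyme diluent. Inhibitor is added in MeOH at 4–8 concentrations in triplicate, then Bz-Ile-Glu-Gly-Arg-pNA (0.3 mM stock in water) starts the reaction. Hydrolysis is read at 405 nm. Free and bound enzyme come from standard curves. Apparent Kass = [Eb]/[Ef][Io−Ib] at 20–80% inhibition.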

[2] = biological target: Prothrombin (Homo sapiens) (UniProt P00734); assay: Apparent association constant against Coagulation factor II
Procedure, shortened: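 Human α-thrombin, 5.9 nM, with chromogenic substrate Bz-Phe-Val-Arg-pNA at 0.2 mM. Uses the same general protocol as the fXa assay: pNA release read at 405 nm, with inhibitors auto-diluted in triplicate. Apparent Kass = [Eb]/[Ef][Io−Ib] at concentrations giving 20–80% inhibition. Values are mean ± SD when n≥3 and the average when n=2.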

Coagulation factor X (Homo sapiens), sequence (P00742 41-179 limits assumed): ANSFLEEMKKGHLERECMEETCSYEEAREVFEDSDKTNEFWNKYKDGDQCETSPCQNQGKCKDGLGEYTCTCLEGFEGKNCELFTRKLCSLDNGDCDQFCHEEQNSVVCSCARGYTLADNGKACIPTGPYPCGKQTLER
Coagulation factor X (Homo sapiens), sequence (P00742 235-488 limits assumed): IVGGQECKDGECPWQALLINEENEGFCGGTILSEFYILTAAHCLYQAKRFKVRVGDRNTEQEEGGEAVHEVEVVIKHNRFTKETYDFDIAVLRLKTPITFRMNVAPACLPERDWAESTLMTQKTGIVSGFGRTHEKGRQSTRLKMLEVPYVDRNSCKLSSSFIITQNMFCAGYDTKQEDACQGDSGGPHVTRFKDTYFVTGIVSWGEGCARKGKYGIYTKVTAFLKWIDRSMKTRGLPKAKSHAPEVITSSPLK

K ass [1] | K ass [2] | SMILES
840000 l M-1 | 20000 l M-1 | COc1ccc(C(=O)Nc2ccccc2NC(=O)c2ccc(OC)cc2)cc1
1.1e+06 l M-1 | 0 l M-1 | COc1ccc(C(=O)Nc2ccccc2NC(=O)c2ccc(-c3ccccc3)cc2)cc1
320000 l M-1 | 20000 l M-1 | COc1ccc(C(=O)Nc2ccc(C(=O)O)cc2NC(=O)c2ccc(OC)cc2)cc1
2.35e+06 l M-1 | 20000 l M-1 | COc1ccc(C(=O)Nc2ccccc2NC(=O)c2ccc(C(C)(C)OC)cc2)cc1
0 l M-1 | 0 l M-1 | COc1ccc(C(=O)N(C)c2ccccc2N(C)C(=O)c2ccc(OC)cc2)cc1
510000 l M-1 | 0 l M-1 | CC(C)(C)c1ccc(C(=O)Nc2ccccc2NC(=O)c2ccc(F)cc2)cc1
80000 l M-1 | 0 l M-1 | CCCCOc1ccc(C(=O)Nc2ccccc2NC(=O)c2ccc(OC)cc2)cc1
1.28e+07 l M-1 | 70000 l M-1 | COc1ccc(C(=O)Nc2ccc(C(=O)O)cc2NC(=O)c2ccc(C(C)(C)C)cc2)cc1
710000 l M-1 | 30000 l M-1 | COc1ccc(C(=O)Nc2ccccc2NC(=O)c2ccc(OC)cc2Cl)cc1
20000 l M-1 | 0 l M-1 | COc1cccc(C(=O)Nc2ccccc2NC(=O)c2ccc(C(C)(C)C)cc2)c1
10000 l M-1 | 0 l M-1 | CCc1ccc(C(=O)Nc2ccccc2NC(=O)c2ccc(C(C)(C)C)cc2)cc1
1.25e+06 l M-1 | – | COc1ccc(C(=O)Nc2ccc(OC)cc2NC(=O)c2ccc(OC)cc2)cc1
400000 l M-1 | 0 l M-1 | CC(C)(C)c1ccc(C(=O)Nc2ccccc2NC(=O)c2cccc(F)c2)cc1
420000 l M-1 | – | COc1ccc(C(=O)Nc2ccc(Cl)cc2NC(=O)c2ccc(OC)cc2)cc1
1.19e+06 l M-1 | 40000 l M-1 | COc1ccc(C(=O)Nc2ccccc2NC(=O)c2ccc(OC(C)C)cc2)cc1
380000 l M-1 | 70000 l M-1 | CC(C)(C)c1ccc(C(=O)Nc2ccccc2NC(=O)c2ccccc2)cc1
3.99e+06 l M-1 | 80000 l M-1 | COc1ccc(C(=O)Nc2cc(C(=O)O)ccc2NC(=O)c2ccc(C(C)(C)C)cc2)cc1
0 l M-1 | 0 l M-1 | CC(C)(C)c1ccc(C(=O)Nc2ccccc2NC(=O)c2ccc(OC(F)(F)F)cc2)cc1
2.55e+07 l M-1 | 50000 l M-1 | COc1ccc(C(=O)Nc2ccc(O)cc2NC(=O)c2ccc(N(C)C)cc2)cc1
530000 l M-1 | 0 l M-1 | COc1ccc(C(=O)Nc2ccccc2NC(=O)c2ccc(S(C)(=O)=O)cc2)cc1
660000 l M-1 | 0 l M-1 | COc1ccc(C(=O)Nc2ccccc2NC(=O)c2ccc(S(=O)(=O)N(C)C)cc2)cc1
0 l M-1 | 0 l M-1 | CCCCCCOc1ccc(C(=O)Nc2ccccc2NC(=O)c2ccc(OC)cc2)cc1
1.69e+07 l M-1 | 50000 l M-1 | COc1ccc(C(=O)Nc2ccccc2NC(=O)c2ccc(N(C)C)cc2)cc1
2.68e+06 l M-1 | 40000 l M-1 | CCc1ccc(C(=O)Nc2cc(O)ccc2NC(=O)c2ccc(OC)cc2)cc1

K ass [1] | K ass [2] | SMILES
770000 l M-1 | 10000 l M-1 | COc1ccc(C(=O)Nc2c(OC)ccc(OC)c2NC(=O)c2ccc(OC)cc2)cc1
2.92e+06 l M-1 | 50000 l M-1 | CC(C)(C)c1ccc(C(=O)Nc2ccccc2NC(=O)c2ccc(Cl)cc2)cc1
3.56e+06 l M-1 | 50000 l M-1 | COc1ccc(C(=O)Nc2cc(O)ccc2NC(=O)c2ccc(C(C)(C)C)cc2)cc1
1.3e+07 l M-1 | 130000 l M-1 | COc1ccc(C(=O)Nc2cc(NS(C)(=O)=O)ccc2NC(=O)c2ccc(C(C)(C)C)cc2)cc1
7.65e+06 l M-1 | 110000 l M-1 | COc1ccc(C(=O)Nc2ccc(NS(C)(=O)=O)cc2NC(=O)c2ccc(C(C)(C)C)cc2)cc1
640000 l M-1 | 20000 l M-1 | COc1ccc(C(=O)Nc2ccc(O)cc2NC(=O)c2ccc(OC)cc2)cc1
430000 l M-1 | 0 l M-1 | COc1ccc(C(=O)Nc2ccccc2NC(=O)c2ccc([S+](C)[O-])cc2)cc1 (stereo not drawn)
4.91e+06 l M-1 | 80000 l M-1 | COc1ccc(C(=O)Nc2ccccc2NC(=O)c2ccc(C(C)C)cc2)cc1
520000 l M-1 | 20000 l M-1 | COc1ccc(C(=O)Nc2ccccc2NC(=O)c2ccc(OC)cc2OC)cc1
560000 l M-1 | 0 l M-1 | C=Cc1cccc(C(=O)Nc2ccccc2NC(=O)c2ccc(C(C)(C)C)cc2)c1
– | 40000 l M-1 | COc1ccc(C(=O)Nc2ccc(O)cc2NC(=O)c2ccc(C(C)(C)C)cc2)cc1
450000 l M-1 | 10000 l M-1 | COc1ccc(C(=O)Nc2cccc(O)c2NC(=O)c2ccc(OC)cc2)cc1
290000 l M-1 | 0 l M-1 | COc1ccc(C(=O)Nc2ccccc2NC(=O)c2ccc(Oc3ccccc3)cc2)cc1
450000 l M-1 | 20000 l M-1 | COc1ccc(C(=O)Nc2ccc(C)cc2NC(=O)c2ccc(OC)cc2)cc1
280000 l M-1 | 0 l M-1 | Cc1ccc(C(=O)Nc2ccccc2NC(=O)c2ccc(C(C)(C)C)cc2)cc1
0 l M-1 | 0 l M-1 | COc1ccc(C(=O)Nc2cccc(NC(=O)c3ccc(OC)cc3)c2)cc1
440000 l M-1 | 0 l M-1 | CCCOc1ccc(C(=O)Nc2ccccc2NC(=O)c2ccc(OC)cc2)cc1
7.31e+06 l M-1 | 50000 l M-1 | COc1ccc(C(=O)Nc2ccccc2NC(=O)c2ccc(C(C)(C)C)cc2)cc1
3.05e+06 l M-1 | 10000 l M-1 | C=Cc1ccc(C(=O)Nc2ccccc2NC(=O)c2ccc(C(C)(C)C)cc2)cc1
640000 l M-1 | 0 l M-1 | CCOc1ccc(C(=O)Nc2ccccc2NC(=O)c2ccc(OC)cc2)cc1
820000 l M-1 | 10000 l M-1 | COc1ccc(C(=O)Nc2ccccc2NC(=O)c2ccc(OC(C)(C)C)cc2)cc1
20000 l M-1 | 0 l M-1 | COc1ccc(C(=O)Nc2ccccc2N(C)C(=O)c2ccc(OC)cc2)cc1
1.63e+06 l M-1 | 20000 l M-1 | COc1ccc(C(=O)Nc2ccccc2NC(=O)c2ccc(SC)cc2)cc1
10000 l M-1 | 0 l M-1 | COc1ccc(C(=O)Nc2ccccc2NC(=O)c2ccc(C(=O)C(F)(F)F)cc2)cc1

From ChEMBL document CHEMBL1132962, “1,2-Dibenzamidobenzene inhibitors of human factor Xa” (J Med Chem, 2000)
